Measured values reported in ChEMBL document CHEMBL4765360, “Design, synthesis and biological evaluation of novel potent STAT3 inhibitors based on BBI608 for cancer therapy” (Eur J Med Chem, 2020).
Calls of active or inactive are those of the source. The calls are words filed in the database; no cut-off is given here.

Key:
[1] = test system: MDA-MB-231; experiment: Antitumor activity against human MDA-MB-231 cells xenografted in BALB/c mouse assessed reduction in tumor weight at 5 mg/kg, ip administered once daily for 21 days and measured on day 21 relative to control; format: functional; settings: MDA-MB-231, ip, 504 h, time 21 day
How it was run: (§1)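 Female BALB/c nude mice, 5 weeks old (16–18 g), were given 5×10^6 MDA-MB-231 cells subcutaneously. At ~50 mm³, mice were randomized to three groups (n=6): vehicle, 5 or 10 mg/kg i.p. daily for 21 days. Tumor volume (length×width²/2) was measured every 3 days and body weight recorded. Tumors were excised and weighed at the end. TGI derived versus control; mean ± SEM.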

[2] = test system: MDA-MB-231; experiment: Induction of cell cycle arrest in human MDA-MB-231 cells assessed as G0/G1 phase accumulation at 2 uM incubated for 24 hrs by PI staining based flow cytometry analysis (reference value: 57.99 %); format: functional
[3] = test system: MDA-MB-231; experiment: Induction of apoptosis in human MDA-MB-231 cells assessed as late apoptotic cells at 2 uM incubated for 24 hrs by annexin V-FITC and PI staining based flow cytometry analysis (reference value: 3.72 %); format: functional
[4] = test system: MDA-MB-231; experiment: Induction of apoptosis in human MDA-MB-231 cells assessed as late apoptotic cells at 4 uM incubated for 24 hrs by annexin V-FITC and PI staining based flow cytometry analysis (reference value: 3.72 %); format: functional
[5] = test system: MDA-MB-231; experiment: Induction of apoptosis in human MDA-MB-231 cells assessed as viable cells at 1 uM incubated for 24 hrs by annexin V-FITC and PI staining based flow cytometry analysis (reference value: 93.37 %); format: functional; settings: read-out: Activity
[6] = Toxicity in BALB/c mouse xenografted with human MDA-MB-231 cells assessed as effect on body weight loss at 5 to 10 mg/kg, ip administered once daily for 21 days and measured for 21 days; format: organism-based; settings: in vivo, 504 h, dose 5-10 mg/kg/day, time 21 day; how it was run: as §1
[7] = test system: MDA-MB-231; experiment: Induction of apoptosis in human MDA-MB-231 cells assessed as early apoptotic cells at 4 uM incubated for 24 hrs by annexin V-FITC and PI staining based flow cytometry analysis (reference value: 2.69 %); format: functional
[8] = test system: MDA-MB-231; experiment: Induction of cell cycle arrest in human MDA-MB-231 cells assessed as G0/G1 phase accumulation at 4 uM incubated for 24 hrs by PI staining based flow cytometry analysis (reference value: 57.99 %); format: functional
[9] = biological target: Signal transducer and activator of transcription 3 (Homo sapiens, UniProt P40763); experiment: Displacement of 5-FAM-GpYLPQTV-NH2 from His-tagged STAT3 (unknown origin) (127 to 722 residues) incubated for 30 mins followed by fluorescent peptide probe addition and measured after 1 hr by fluorescence polarization based competition binding assay
[10] = test system: MDA-MB-468; experiment: Antiproliferative activity against human MDA-MB-468 cells overexpressing STAT3 assessed as reduction in cell growth incubated for 48 hrs by CCK-8 assay; format: functional, cell-based; settings: MDA-MB-468, 48 h
How it was run: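 Cells seeded at 5000-7000/well and allowed to settle for 8 h at 37 °C, 5% CO2. Graded compound concentrations were then added in triplicate (DMSO <0.1%) for 48 h. Medium was replaced with 10% CCK-8 for 4 h (MDA-MB-231, MDA-MB-468) or 1 h (HepG2), and A450 was read. IC50 is mean ± SD of at least three independent experiments. HepG2 was grown in high-glucose DMEM with 10% FBS.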

[11] = biological target: T1, Signal transducer and activator of transcription 1-alpha/beta (Homo sapiens) (UniProt P42224); experiment: Inhibition of STAT1 in human MDA-MB-231 cells assessed as reduction in STAT1 Y701 phosphorylation at 0.75 to 3 uM incubated for 24 hrs by Western blot analysis; format: cell-based; settings: dose 0.75-3 µM
T1 sequence (whole entry): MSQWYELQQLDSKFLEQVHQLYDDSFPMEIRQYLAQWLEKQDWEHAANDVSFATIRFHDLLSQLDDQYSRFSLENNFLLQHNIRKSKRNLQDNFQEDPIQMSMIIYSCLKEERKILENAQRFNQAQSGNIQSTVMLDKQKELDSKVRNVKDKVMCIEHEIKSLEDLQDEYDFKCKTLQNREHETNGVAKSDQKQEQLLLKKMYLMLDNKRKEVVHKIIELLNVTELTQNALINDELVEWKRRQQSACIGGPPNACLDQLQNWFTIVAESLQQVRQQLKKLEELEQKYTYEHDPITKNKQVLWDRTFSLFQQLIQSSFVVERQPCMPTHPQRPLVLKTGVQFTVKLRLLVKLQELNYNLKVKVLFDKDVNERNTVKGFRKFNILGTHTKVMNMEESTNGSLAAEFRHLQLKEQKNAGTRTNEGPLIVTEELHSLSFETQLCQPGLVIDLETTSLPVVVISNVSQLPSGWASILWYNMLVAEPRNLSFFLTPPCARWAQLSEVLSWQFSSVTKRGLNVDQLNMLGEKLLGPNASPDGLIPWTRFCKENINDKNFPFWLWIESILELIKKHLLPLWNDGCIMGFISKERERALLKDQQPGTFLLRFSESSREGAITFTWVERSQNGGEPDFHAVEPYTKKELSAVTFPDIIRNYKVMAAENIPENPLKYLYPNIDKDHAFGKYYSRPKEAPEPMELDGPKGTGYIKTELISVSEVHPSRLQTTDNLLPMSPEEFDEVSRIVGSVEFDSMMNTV
How it was run: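 MDA-MB-231 cells treated with a range of concentrations for 24 h. RIPA lysates with PMSF, 40 µg protein/lane, on 10% SDS-PAGE, then PVDF. Blocked in 5% milk/TBST for 2 h. Primary antibodies to STAT3, p-STAT3(Y705), STAT1, p-STAT1(Y701), c-Myc and Cyclin D1 overnight at 4 °C; GAPDH as loading control. HRP secondary for 1 h; ECL detection.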

[12] = test system: MDA-MB-231; experiment: Induction of cell cycle arrest in human MDA-MB-231 cells assessed as G2/M phase accumulation at 2 uM incubated for 24 hrs by PI staining based flow cytometry analysis (reference value: 15.80 %); format: functional
[13] = test system: MDA-MB-231; experiment: Antitumor activity against human MDA-MB-231 cells xenografted in BALB/c mouse assessed reduction in tumor weight at 10 mg/kg, ip administered once daily for 21 days and measured on day 21 relative to control; format: functional; parameters: scale not given: the % may be the effect or the level left; settings: dose 10 mg/kg/day; time 21 day; how it was run: as §1
[14] = test system: MDA-MB-231; experiment: Induction of apoptosis in human MDA-MB-231 cells incubated for 24 hrs by annexin V-FITC and PI staining based flow cytometry analysis; format: functional, cell-based; settings: dose 1-4 µM
[15] = test system: MDA-MB-231; experiment: Induction of cell cycle arrest in human MDA-MB-231 cells assessed as S phase accumulation at 1 uM incubated for 24 hrs by PI staining based flow cytometry analysis (reference value: 26.21 %); format: functional

Signal transducer and activator of transcription 3, sequence (P40763 whole entry, the tested form may be a part): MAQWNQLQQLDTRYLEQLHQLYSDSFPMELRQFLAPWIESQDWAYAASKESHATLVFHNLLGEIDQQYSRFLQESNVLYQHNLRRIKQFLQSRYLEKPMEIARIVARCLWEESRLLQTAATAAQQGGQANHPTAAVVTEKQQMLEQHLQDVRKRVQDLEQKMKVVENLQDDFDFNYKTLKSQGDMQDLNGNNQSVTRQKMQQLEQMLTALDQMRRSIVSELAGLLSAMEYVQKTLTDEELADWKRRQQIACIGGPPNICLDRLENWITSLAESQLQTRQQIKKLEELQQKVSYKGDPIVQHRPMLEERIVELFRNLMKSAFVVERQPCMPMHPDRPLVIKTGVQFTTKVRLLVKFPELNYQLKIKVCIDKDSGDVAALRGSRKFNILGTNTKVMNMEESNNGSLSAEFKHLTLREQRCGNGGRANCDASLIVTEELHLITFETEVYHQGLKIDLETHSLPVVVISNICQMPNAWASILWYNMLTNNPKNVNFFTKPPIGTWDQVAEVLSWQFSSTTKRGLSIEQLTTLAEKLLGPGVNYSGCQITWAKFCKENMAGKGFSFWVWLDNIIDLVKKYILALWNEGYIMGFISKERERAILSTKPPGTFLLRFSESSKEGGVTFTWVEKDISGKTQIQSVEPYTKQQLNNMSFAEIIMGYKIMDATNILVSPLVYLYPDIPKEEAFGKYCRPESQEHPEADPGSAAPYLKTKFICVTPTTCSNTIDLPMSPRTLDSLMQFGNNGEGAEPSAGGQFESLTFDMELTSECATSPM

SMILES: COc1ccc(NC2=CC(=O)c3cc(C(C)=O)oc3C2=O)cc1
- inhibition in vivo at 5 mg/kg/day [1]: 26%
- Activity [2]: 40.49%
- Activity [3]: 12.69%
- Activity [4]: 22.03%
- viability at 1 µM [5]: 87.9%
- Activity [6]: Non-Toxic
- Activity [7]: 10.25%
- Activity [8]: 35.39%
- IC50 [9]: 5180 nM
- inhibition ([9]; time 1.5 hrs): Dose-dependent effect
- IC50 [10]: 770 nM
- inhibition [11]: inactive
- Activity [12]: 13.3%
- Activity [13]: 45.19%
- Activity [14]: Dose-dependent effect
- Activity [15]: 34.31%
